Assays:
Type in all cases: functional
[1] = test system: Streptococcus pneumoniae; experiment: Antimicrobial activity against penicillin-susceptible Streptococcus pneumoniae by agar dilution method
[2] = test system: Streptococcus pneumoniae; experiment: Antimicrobial activity against penicillin-intermediate Streptococcus pneumoniae by agar dilution method
[3] = test system: Streptococcus pneumoniae; experiment: Antimicrobial activity against penicillin-resistant Streptococcus pneumoniae by agar dilution method
In short: (§1)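 Agar dilution MIC on Mueller-Hinton agar with 5% sheep blood, inocula 10^4 CFU/spot; amoxicillin-clavulanate combined 1:2; S. pneumoniae ATCC 49619 quality control each run.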

[4] = test system: Streptococcus pneumoniae; experiment: Antimicrobial activity against Streptococcus pneumoniae 1 by time-kill analysis
In short: (§2)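 Time-kill in cation-adjusted Mueller-Hinton broth with 5% lysed horse blood; inocula 5 × 105 to 5 × 10^6 CFU/ml; drugs at MIC, 2× and 4× MIC; 35°C shaking water bath; viable counts at 0, 3, 6, 12 and 24 h. Bactericidal if ≥3 log10 CFU/ml (99.9%) reduction from original inoculum; 90% and 99% killing also scored.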

[5] = test system: Streptococcus pneumoniae; experiment: Antimicrobial activity against Streptococcus pneumoniae 2 by time-kill analysis
In short: (§3)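 Time-kill in cation-adjusted Mueller-Hinton broth with 5% lysed horse blood; inocula 5 × 105 to 5 × 10^6 CFU/ml; drugs at MIC, 2× and 4× MIC; 35°C shaking water bath; viable counts at 0, 3, 6, 12, 24 h. Bactericidal = ≥3 log10 CFU/ml (99.9%) drop from original inoculum; 90%/99%/99.9% killing scored per strain.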

[6] = test system: Streptococcus pneumoniae; experiment: Antimicrobial activity against Streptococcus pneumoniae 3 by time-kill analysis; in short: as §3
[7] = test system: Streptococcus pneumoniae; experiment: Antimicrobial activity against Streptococcus pneumoniae 4 by time-kill analysis; in short: as §3
[8] = test system: Streptococcus pneumoniae; experiment: Antimicrobial activity against Streptococcus pneumoniae 5 by time-kill analysis; in short: as §2
[9] = test system: Streptococcus pneumoniae; experiment: Antimicrobial activity against Streptococcus pneumoniae 6 by time-kill analysis; in short: as §3
[10] = test system: Streptococcus pneumoniae; experiment: Antimicrobial activity against Streptococcus pneumoniae 7 by time-kill analysis; in short: as §3
[11] = test system: Streptococcus pneumoniae; experiment: Antimicrobial activity against Streptococcus pneumoniae 8 by time-kill analysis; in short: as §3
[12] = test system: Streptococcus pneumoniae; experiment: Antimicrobial activity against Streptococcus pneumoniae 9 by time-kill analysis; in short: as §2
[13] = test system: Streptococcus pneumoniae; experiment: Antimicrobial activity against Streptococcus pneumoniae 10 by time-kill analysis; in short: as §3
[14] = test system: Streptococcus pneumoniae; experiment: Antimicrobial activity against Streptococcus pneumoniae 11 by time-kill analysis; in short: as §3
[15] = test system: Streptococcus pneumoniae; experiment: Antimicrobial activity against Streptococcus pneumoniae 12 by time-kill analysis; in short: as §3
[16] = test system: Streptococcus pneumoniae; experiment: Antimicrobial activity against Streptococcus pneumoniae isolate 24 by agar dilution method
[17] = test system: Streptococcus pneumoniae; experiment: Antimicrobial activity against Streptococcus pneumoniae isolate 33 by agar dilution method; in short: as §1
[18] = test system: Streptococcus pneumoniae; experiment: Antimicrobial activity against Streptococcus pneumoniae isolate 37 by agar dilution method; in short: as §1
[19] = test system: Streptococcus pneumoniae; experiment: Antimicrobial activity against Streptococcus pneumoniae isolate 1055 by agar dilution method
[20] = test system: Streptococcus pneumoniae; experiment: Antimicrobial activity against Streptococcus pneumoniae isolate 1146 by agar dilution method; in short: as §1
[21] = test system: Streptococcus pneumoniae; experiment: Antimicrobial activity against Streptococcus pneumoniae isolate 1147 by agar dilution method; in short: as §1
[22] = test system: Streptococcus pneumoniae; experiment: Antimicrobial activity against Streptococcus pneumoniae isolate 1384 by agar dilution method; in short: as §1
[23] = test system: Streptococcus pneumoniae; experiment: Antimicrobial activity against Streptococcus pneumoniae isolate 1394 by agar dilution method
[24] = test system: Streptococcus pneumoniae; experiment: Antimicrobial activity against Streptococcus pneumoniae isolate 1397 by agar dilution method; in short: as §1
[25] = test system: Streptococcus pneumoniae; experiment: Antimicrobial activity against Streptococcus pneumoniae isolate 1424 by agar dilution method; in short: as §1
[26] = test system: Streptococcus pneumoniae; experiment: Antimicrobial activity against Streptococcus pneumoniae isolate 1564 by agar dilution method
[27] = test system: Streptococcus pneumoniae; experiment: Antimicrobial activity against Streptococcus pneumoniae isolate 2617 by agar dilution method; in short: as §1
[28] = test system: Streptococcus pneumoniae; experiment: Antimicrobial activity against Streptococcus pneumoniae isolate 2686 by agar dilution method; in short: as §1
[29] = test system: Streptococcus pneumoniae; experiment: Antimicrobial activity against Streptococcus pneumoniae isolate 2688 by agar dilution method; in short: as §1
[30] = test system: Streptococcus pneumoniae; experiment: Antimicrobial activity against Streptococcus pneumoniae isolate 2874 by agar dilution method; in short: as §1
[31] = test system: Streptococcus pneumoniae; experiment: Antimicrobial activity against Streptococcus pneumoniae isolate 2880 by agar dilution method; in short: as §1
[32] = test system: Streptococcus pneumoniae; experiment: Antimicrobial activity against Streptococcus pneumoniae isolate 3260 by agar dilution method
[33] = test system: Streptococcus pneumoniae; experiment: Antimicrobial activity against Streptococcus pneumoniae isolate 3263 by agar dilution method
[34] = test system: Streptococcus pneumoniae; experiment: Antimicrobial activity against Streptococcus pneumoniae isolate 3275 by agar dilution method; in short: as §1
[35] = test system: Streptococcus pneumoniae; experiment: Antimicrobial activity against Streptococcus pneumoniae isolate 3282 by agar dilution method
[36] = test system: Streptococcus pneumoniae; experiment: Antimicrobial activity against Streptococcus pneumoniae isolate 3346 by agar dilution method
[37] = test system: Streptococcus pneumoniae; experiment: Antimicrobial activity against Streptococcus pneumoniae isolate 3374 by agar dilution method; in short: as §1
[38] = test system: Streptococcus pneumoniae; experiment: Antimicrobial activity against Streptococcus pneumoniae isolate 3412 by agar dilution method; in short: as §1
[39] = test system: Streptococcus pneumoniae; experiment: Antimicrobial activity against Streptococcus pneumoniae isolate 3455 by agar dilution method
[40] = test system: Streptococcus pneumoniae; experiment: Antimicrobial activity against Streptococcus pneumoniae isolate 3458 by agar dilution method
[41] = test system: Streptococcus pneumoniae; experiment: Antimicrobial activity against Streptococcus pneumoniae isolate 3481 by agar dilution method; in short: as §1
[42] = test system: Streptococcus pneumoniae; experiment: Antimicrobial activity against Streptococcus pneumoniae isolate 3587 by agar dilution method
[43] = test system: Streptococcus pneumoniae; experiment: Antimicrobial activity against Streptococcus pneumoniae isolate 3681 by agar dilution method; in short: as §1
[44] = test system: Streptococcus pneumoniae; experiment: Antimicrobial activity against Streptococcus pneumoniae isolate 3791 by agar dilution method; in short: as §1
[45] = test system: Streptococcus pneumoniae; experiment: Antimicrobial activity against Streptococcus pneumoniae isolate 4747 by agar dilution method; in short: as §1
[46] = test system: Streptococcus pneumoniae; experiment: Antimicrobial activity against Streptococcus pneumoniae isolate 4755 by agar dilution method; in short: as §1
[47] = test system: Streptococcus pneumoniae; experiment: Antimicrobial activity against Streptococcus pneumoniae 19A by agar dilution method; in short: as §1

C=CC1=C(C(=O)O)N2C(=O)[C@@H](NC(=O)/C(=N\O)c3csc(N)n3)[C@H]2SC1 [CEFDINIR]
0.06 µg/mL: MIC50 [1] | MIC [5]
16 µg/mL: MIC [7] | MIC [11] | MIC [29]
0.5 µg/mL: MIC50 [2] | MIC [6]
0.12 µg/mL: MIC [4]
32 µg/mL: MIC [26]
8 µg/mL: MIC50 [3] | MIC90 [3] | MIC [8] | MIC [17] | MIC [19] | MIC [20] | MIC [21] | MIC [22] | MIC [23] | MIC [25] | MIC [28] | MIC [30] | MIC [32] | MIC [33] | MIC [35] | MIC [36] | MIC [39] | MIC [40] | MIC [42] | MIC [43] | MIC [44]
1 µg/mL: MIC [9] | MIC [12]
2 µg/mL: MIC [34]
0.125 µg/mL: MIC90 [1]
4 µg/mL: MIC90 [2] | MIC [10] | MIC [14] | MIC [15] | MIC [16] | MIC [18] | MIC [24] | MIC [27] | MIC [31] | MIC [37] | MIC [38] | MIC [41] | MIC [45] | MIC [46]
0.25 µg/mL: MIC [13]

O=C(O)c1cn(C2CC2)c2cc(N3CCNCC3)c(F)cc2c1=O [CIPROFLOXACIN]
16 µg/mL: MIC [7]
32 µg/mL: MIC [19] | MIC [20] | MIC [21]
1 µg/mL: MIC [8] | MIC [10] | MIC [14] | MIC [16] | MIC [18] | MIC [26] | MIC [29] | MIC [31] | MIC [43] | MIC [44]
> 32 µg/mL: MIC [4]

CC[C@H]1OC(=O)[C@H](C)[C@@H](O[C@H]2C[C@@](C)(OC)[C@@H](O)[C@H](C)O2)[C@H](C)[C@@H](O[C@@H]2O[C@H](C)C[C@H](N(C)C)[C@H]2O)[C@](C)(OC)C[C@@H](C)C(=O)[C@H](C)[C@@H](O)[C@]1(C)O [CLARITHROMYCIN]
64 µg/mL: MIC [22] | MIC [23] | MIC [24] | MIC [45]
> 64 µg/mL: MIC90 [1] | MIC90 [2] | MIC50 [47] | MIC90 [47] | MIC [16] | MIC [18] | MIC [32] | MIC [33] | MIC [34] | MIC [35] | MIC [36] | MIC [39] | MIC [40] | MIC [41] | MIC [42] | MIC [46]
0.03 µg/mL: MIC [17] | MIC [27] | MIC [43]
32 µg/mL: MIC [19] | MIC [26] | MIC [29] | MIC [30] | MIC [37] | MIC [38] | MIC [44]
16 µg/mL: MIC [25] | MIC [28]
8 µg/mL: MIC [31]
1 µg/mL: MIC50 [2] | MIC [21]
0.06 µg/mL: MIC50 [3]
0.5 µg/mL: MIC50 [1]
2 µg/mL: MIC [20]

From ChEMBL document CHEMBL1649446, “Comparative antipneumococcal activities of sulopenem and other drugs” (2009)
